Laboratory results reported in ChEMBL document CHEMBL1154428, “Cloning, nucleotide sequencing, and analysis of the AcrAB-TolC efflux pump of Enterobacter cloacae and determination of its involvement in antibiotic resistance in a clinical isolate” (2007).
In brackets after ≈: the same amount, converted by molar mass.

How the values were obtained:
[1] = system: Enterobacter cloacae; assay: Antibacterial activity against drug-resistant AcrAB-TolC efflux pump deficient Enterobacter cloacae EcdeltaacrA isolate expressing pAP2 plasmid containing Enterobacter cloacae acrA gene by Etest; format: functional
[2] = system: Enterobacter cloacae; assay: Antibacterial activity against drug-resistant AcrAB-TolC efflux pump deficient Enterobacter cloacae EcdeltaacrA isolate expressing pBGS18 plasmid by Etest; format: functional
[3] = system: Enterobacter cloacae; assay: Antibacterial activity against drug-resistant AcrAB-TolC efflux pump deficient Enterobacter cloacae EcdeltaacrA isolate by Etest; format: functional
[4] = system: Enterobacter cloacae; assay: Antibacterial activity against drug-resistant Enterobacter cloacae EcDC64 isolate expressing AcrAB-TolC efflux pump in presence of 20 ug/ml efflux pump inhibitor Phe-Arg-beta-naphthylamide by Etest
[5] = system: Enterobacter cloacae; assay: Antibacterial activity against drug-resistant Enterobacter cloacae EcDC64 isolate expressing AcrAB-TolC efflux pump by Etest; format: functional
[6] = system: Enterobacter cloacae; assay: Antibacterial activity against drug-resistant AcrAB-TolC efflux pump deficient Enterobacter cloacae EcdeltaacrA isolate expressing pAP3 plasmid containing Enterobacter aerogenes acrR gene by Etest; format: functional
[7] = system: Enterobacter cloacae; assay: Antibacterial activity against drug-resistant AcrAB-TolC efflux pump deficient Enterobacter cloacae EcdeltaacrA isolate in presence of 20 ug/ml efflux pump inhibitor Phe-Arg-beta-naphthylamide by Etest; format: functional
[8] = system: Enterobacter cloacae; assay: Antibacterial activity against drug-resistant AcrAB-TolC efflux pump deficient Enterobacter cloacae EcdeltaacrA isolate expressing pACYC184 plasmid by Etest; format: functional
[9] = system: Enterobacter cloacae; assay: Antibacterial activity against drug-resistant AcrAB-TolC efflux pump deficient Enterobacter cloacae EcdeltaacrA isolate in presence of 20 ug/ml efflux pump inhibitor Phe-Arg-beta-naphthylamide by standard disk diffusion method; format: functional
Outline: (§1)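 Standard disk diffusion on Mueller-Hinton agar with telithromycin, fusidic acid, novobiocin, nalidixic acid, rifampin and norfloxacin disks. The read-out is the inhibition zone diameter in mm. The acrA-deleted strain was complemented with acrA on pAP-2, and pACYC184 served as the empty vector.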

[10] = system: Enterobacter cloacae; assay: Antibacterial activity against drug-resistant Enterobacter cloacae EcDC64 isolate expressing pBGS18 plasmid by standard disk diffusion method
[11] = system: Enterobacter cloacae; assay: Antibacterial activity against drug-resistant Enterobacter cloacae EcDC64 isolate expressing pAP3 plasmid containing Enterobacter aerogenes acrR gene by standard disk diffusion method
[12] = system: Enterobacter cloacae; assay: Antibacterial activity against drug-resistant AcrAB-TolC efflux pump deficient Enterobacter cloacae EcdeltaacrA isolate expressing pAP2 plasmid containing Enterobacter cloacae acrA gene by standard disk diffusion method; format: functional; outline: as §1
[13] = system: Enterobacter cloacae; assay: Antibacterial activity against drug-resistant AcrAB-TolC efflux pump deficient Enterobacter cloacae EcdeltaacrA isolate by standard disk diffusion method; format: functional; outline: as §1
[14] = system: Enterobacter cloacae; assay: Antibacterial activity against drug-resistant AcrAB-TolC efflux pump deficient Enterobacter cloacae EcdeltaacrA isolate expressing pACYC184 plasmid by standard disk diffusion method; format: functional; outline: as §1
[15] = system: Enterobacter cloacae; assay: Antibacterial activity against drug-resistant Enterobacter cloacae EcDC64 isolate expressing AcrAB-TolC efflux pump by standard disk diffusion method; format: functional; outline: as §1
[16] = system: Enterobacter cloacae; assay: Antibacterial activity against drug-resistant Enterobacter cloacae EcDC64 isolate expressing AcrAB-TolC efflux pump in presence of 20 ug/ml efflux pump inhibitor Phe-Arg-beta-naphthylamide by standard disk diffusion method; format: functional; outline: as §1

| SMILES | MIC [1] | MIC [2] | MIC [3] | MIC [4] | MIC [5] | MIC [6] | MIC [7] | MIC [8] | inhibition zone (IZ) [9] | inhibition zone (IZ) [10] | inhibition zone (IZ) [11] | inhibition zone (IZ) [12] | inhibition zone (IZ) [13] | inhibition zone (IZ) [14] | inhibition zone (IZ) [15] | inhibition zone (IZ) [16] |
| --- | --- | --- | --- | --- | --- | --- | --- | --- | --- | --- | --- | --- | --- | --- | --- | --- |
| CCN1CCN(C(=O)N[C@@H](C(=O)N[C@@H]2C(=O)N3[C@@H]2SC(C)(C)[C@@H]3C(=O)O)c2ccccc2)C(=O)C1=O [PIPERACILLIN] | > 256 µg/mL | > 256 µg/mL | 192 µg/mL (≈ 371 µM) | 192 µg/mL | > 256 µg/mL | 96 µg/mL (≈ 185 µM) | 6 µg/mL | > 256 µg/mL |  |  |  |  |  |  |  |  |
| CO/N=C(\C(=O)N[C@@H]1C(=O)N2C(C(=O)O)=C(COC(N)=O)CS[C@H]12)c1ccco1 [CEFUROXIME] | > 256 µg/mL | > 256 µg/mL | > 256 µg/mL | > 256 µg/mL | > 256 µg/mL | > 256 µg/mL | 48 µg/mL | > 256 µg/mL |  |  |  |  |  |  |  |  |
| CO/N=C(\C(=O)N[C@@H]1C(=O)N2C(C(=O)O)=C(COC(C)=O)CS[C@H]12)c1csc(N)n1 [CEFOTAXIME] | > 256 µg/mL | > 256 µg/mL | > 256 µg/mL | > 256 µg/mL | > 256 µg/mL | > 256 µg/mL | 8 µg/mL | > 256 µg/mL |  |  |  |  |  |  |  |  |
| CN(C)c1cc(NC(=O)CNC(C)(C)C)c(O)c2c1C[C@H]1C[C@H]3[C@H](N(C)C)C(O)=C(C(N)=O)C(=O)[C@@]3(O)C(O)=C1C2=O [TIGECYCLINE] | 0.75 µg/mL (≈ 1.28 µM) | 0.38 µg/mL (≈ 0.649 µM) | 0.125 µg/mL (≈ 0.213 µM) | 0.125 µg/mL | 0.75 µg/mL (≈ 1.28 µM) | 0.19 µg/mL (≈ 0.324 µM) | 0.064 µg/mL | 0.5 µg/mL (≈ 0.854 µM) |  |  |  |  |  |  |  |  |
| CCn1cc(C(=O)O)c(=O)c2ccc(C)nc21 [NALIDIXIC ACID] |  |  |  |  |  |  |  |  | 40 mm | 21 mm | 29 mm | 12 mm | 33 mm | 30 mm | 24 mm | 27 mm |
| CC[C@H]1OC(=O)[C@H](C)C(=O)[C@H](C)[C@@H](O[C@@H]2O[C@H](C)C[C@H](N(C)C)[C@H]2O)[C@](C)(OC)C[C@@H](C)C(=O)[C@H](C)[C@H]2N(CCCCn3cnc(-c4cccnc4)c3)C(=O)O[C@]12C [TELITHROMYCIN] |  |  |  |  |  |  |  |  | 34 mm | 10 mm | 12 mm | 13 mm | 19 mm | 18 mm | 9 mm | 32 mm |
| CC[C@H]1OC(=O)[C@H](C)[C@@H](O[C@H]2C[C@@](C)(OC)[C@@H](O)[C@H](C)O2)[C@H](C)[C@@H](O[C@@H]2O[C@H](C)C[C@H](N(C)C)[C@H]2O)[C@](C)(O)C[C@@H](C)C(=O)[C@H](C)[C@@H](O)[C@]1(C)O [ERYTHROMYCIN] | 128 µg/mL (≈ 174 µM) | > 256 µg/mL | 12 µg/mL (≈ 16.4 µM) | 1 µg/mL | > 256 µg/mL | 48 µg/mL (≈ 65.4 µM) | 0.094 µg/mL | 16 µg/mL (≈ 21.8 µM) |  |  |  |  |  |  |  |  |
| CCC[C@@H]1C[C@@H](C(=O)N[C@@H]([C@H]2O[C@H](SC)[C@H](O)[C@@H](O)[C@H]2O)[C@H](C)Cl)N(C)C1 [CLINDAMYCIN] | > 256 µg/mL | > 256 µg/mL | 2 µg/mL (≈ 4.71 µM) | 6 µg/mL | > 256 µg/mL | 32 µg/mL (≈ 75.3 µM) | 1 µg/mL | 4 µg/mL (≈ 9.41 µM) |  |  |  |  |  |  |  |  |
| CC(C)(O/N=C(\C(=O)N[C@@H]1C(=O)N2C(C(=O)[O-])=C(C[n+]3ccccc3)CS[C@H]12)c1csc(N)n1)C(=O)O [CEFTAZIDIME] | > 256 µg/mL | > 256 µg/mL | > 256 µg/mL | > 256 µg/mL | > 256 µg/mL | > 256 µg/mL | 16 µg/mL | > 256 µg/mL |  |  |  |  |  |  |  |  |
| CO[C@@H]1[C@@H](OC(N)=O)[C@@H](O)[C@H](Oc2ccc3c(O)c(NC(=O)c4ccc(O)c(CC=C(C)C)c4)c(=O)oc3c2C)OC1(C)C [NOVOBIOCIN] |  |  |  |  |  |  |  |  | 22 mm | 0 mm | 0 mm | 0 mm | 16 mm | 14 mm | 0 mm | 20 mm |
| CCn1cc(C(=O)O)c(=O)c2cc(F)c(N3CCNCC3)cc21 [NORFLOXACIN] |  |  |  |  |  |  |  |  | 42 mm | 27 mm | 35 mm | 24 mm | 40 mm | 38 mm | 26 mm | 40 mm |
| CO[C@@]1(NC(=O)Cc2cccs2)C(=O)N2C(C(=O)O)=C(COC(N)=O)CS[C@@H]21 [CEFOXITIN] | > 256 µg/mL | > 256 µg/mL | > 256 µg/mL | > 256 µg/mL | > 256 µg/mL | > 256 µg/mL | > 256 µg/mL | > 256 µg/mL |  |  |  |  |  |  |  |  |
| O=C(N[C@H](CO)[C@H](O)c1ccc([N+](=O)[O-])cc1)C(Cl)Cl [CHLORAMPHENICOL] | > 256 µg/mL | 8 µg/mL (≈ 24.8 µM) | 0.5 µg/mL (≈ 1.55 µM) | 0.25 µg/mL | 8 µg/mL (≈ 24.8 µM) | 1 µg/mL (≈ 3.09 µM) | 0.047 µg/mL | > 256 µg/mL |  |  |  |  |  |  |  |  |
| CC(=O)OCC1=C(C(=O)O)N2C(=O)[C@@H](NC(=O)Cc3cccs3)[C@H]2SC1 [CEPHALOTHIN] | > 256 µg/mL | > 256 µg/mL | > 256 µg/mL | > 256 µg/mL | > 256 µg/mL | > 256 µg/mL | > 256 µg/mL | > 256 µg/mL |  |  |  |  |  |  |  |  |
| Cc1onc(-c2ccccc2)c1C(=O)N[C@@H]1C(=O)N2[C@@H]1SC(C)(C)[C@@H]2C(=O)O [OXACILLIN] | > 256 µg/mL | > 256 µg/mL | 96 µg/mL (≈ 239 µM) | 48 µg/mL | > 256 µg/mL | > 256 µg/mL | 4 µg/mL | > 256 µg/mL |  |  |  |  |  |  |  |  |
| CN(C)[C@@H]1C(O)=C(C(N)=O)C(=O)[C@@]2(O)C(O)=C3C(=O)c4c(O)cccc4[C@@](C)(O)[C@H]3C[C@@H]12 [TETRACYCLINE] | > 256 µg/mL | > 256 µg/mL | 64 µg/mL (≈ 144 µM) | 64 µg/mL | > 256 µg/mL | 192 µg/mL (≈ 432 µM) | 1.5 µg/mL | 64 µg/mL (≈ 144 µM) |  |  |  |  |  |  |  |  |
| NC[C@H]1O[C@H](O[C@H]2[C@H](O)[C@@H](O[C@H]3O[C@H](CO)[C@@H](O)[C@H](N)[C@H]3O)[C@H](N)C[C@@H]2N)[C@H](N)C[C@@H]1O [TOBRAMYCIN] | 1.5 µg/mL (≈ 3.21 µM) | 1 µg/mL (≈ 2.14 µM) | 0.125 µg/mL (≈ 0.267 µM) | 0.5 µg/mL | 1.5 µg/mL (≈ 3.21 µM) | 0.38 µg/mL (≈ 0.813 µM) | 0.047 µg/mL | 0.25 µg/mL (≈ 0.535 µM) |  |  |  |  |  |  |  |  |
| CC(=O)NC[C@H]1CN(c2ccc(N3CCOCC3)c(F)c2)C(=O)O1 [LINEZOLID] | > 256 µg/mL | > 256 µg/mL | 8 µg/mL (≈ 23.7 µM) | 4 µg/mL | > 256 µg/mL | > 256 µg/mL | 0.5 µg/mL | 4 µg/mL (≈ 11.9 µM) |  |  |  |  |  |  |  |  |
| NCC[C@H](O)C(=O)N[C@@H]1C[C@H](N)[C@@H](O[C@H]2O[C@H](CN)[C@@H](O)[C@H](O)[C@H]2O)[C@H](O)[C@H]1O[C@H]1O[C@H](CO)[C@@H](O)[C@H](N)[C@H]1O [AMIKACIN] | 2 µg/mL (≈ 3.42 µM) | 2 µg/mL (≈ 3.42 µM) | 0.5 µg/mL (≈ 0.854 µM) | 1.5 µg/mL | 2 µg/mL (≈ 3.42 µM) | 1 µg/mL (≈ 1.71 µM) | 0.125 µg/mL | 0.5 µg/mL (≈ 0.854 µM) |  |  |  |  |  |  |  |  |
| CC(=O)O[C@H]1C[C@@]2(C)[C@@H](C[C@@H](O)[C@H]3[C@@]4(C)CC[C@@H](O)[C@@H](C)[C@@H]4CC[C@@]32C)/C1=C(\CCC=C(C)C)C(=O)O [FUSIDIC ACID] |  |  |  |  |  |  |  |  | 26 mm | 0 mm | 0 mm | 0 mm | 0 mm | 0 mm | 0 mm | >40 mm |
| CO[C@H]1/C=C/O[C@@]2(C)Oc3c(C)c(O)c4c(O)c(c(/C=N/N5CCN(C)CC5)c(O)c4c3C2=O)NC(=O)/C(C)=C\C=C\[C@H](C)[C@H](O)[C@@H](C)[C@@H](O)[C@@H](C)[C@H](OC(C)=O)[C@@H]1C [RIFAMPIN] |  |  |  |  |  |  |  |  | 28 mm | 10 mm | 10 mm | 0 mm | 13 mm | 8 mm | 0 mm | 26 mm |
